{"source": "ChEMBL document CHEMBL2331353", "about": "“Synthesis and biological evaluation of some novel resveratrol amide derivatives as potential anti-tumor agents” (Eur J Med Chem, 2013)", "key": {"[1]": {"target": "T1, Prostaglandin G/H synthase 2 (Homo sapiens, UniProt P35354)", "T1 sequence (P35354 whole entry)": "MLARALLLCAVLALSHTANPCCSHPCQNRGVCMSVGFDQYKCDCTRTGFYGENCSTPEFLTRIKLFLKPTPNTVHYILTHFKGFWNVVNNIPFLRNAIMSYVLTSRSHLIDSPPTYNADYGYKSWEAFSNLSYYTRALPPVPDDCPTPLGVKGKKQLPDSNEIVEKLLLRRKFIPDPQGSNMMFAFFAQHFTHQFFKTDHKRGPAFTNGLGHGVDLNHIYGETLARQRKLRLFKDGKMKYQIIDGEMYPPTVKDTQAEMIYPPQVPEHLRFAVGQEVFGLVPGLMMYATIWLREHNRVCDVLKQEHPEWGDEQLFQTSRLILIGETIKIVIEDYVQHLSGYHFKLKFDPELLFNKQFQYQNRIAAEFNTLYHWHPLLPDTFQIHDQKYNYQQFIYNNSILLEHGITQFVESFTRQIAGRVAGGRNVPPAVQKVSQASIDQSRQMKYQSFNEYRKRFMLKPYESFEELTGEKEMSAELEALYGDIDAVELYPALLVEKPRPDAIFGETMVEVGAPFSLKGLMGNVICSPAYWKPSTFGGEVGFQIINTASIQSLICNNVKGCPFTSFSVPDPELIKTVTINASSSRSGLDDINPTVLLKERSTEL", "assay": "Inhibition of COX-2 (unknown origin) by chemiluminescence assay"}, "[2]": {"tested_on": "A549", "assay": "Antitumor activity against human A549 cells assessed as inhibition of cell proliferation after 48 hrs by MTT assay", "format": "functional, cell-based", "details": "A549, 48 h", "summary_of_the_method": "(§1)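 Cells grown to log phase in RPMI 1640 with 10% FBS, seeded at 2×10^4 cells/mL and preincubated 24 h at 37 °C, 5% CO2. Compounds at preset concentrations added (6 wells), celecoxib as positive reference, 48 h exposure. MTT (2.5 mg/mL in PBS) for 4 h, then SDS/isobutanol/HCl extraction overnight at 37 °C. OD read at 570 nm. Triplicate wells per concentration, at least three independent runs.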"}, "[3]": {"target": "T2, Prostaglandin G/H synthase 2 (Mus musculus, UniProt Q05769)", "T2 sequence (Q05769 whole entry)": "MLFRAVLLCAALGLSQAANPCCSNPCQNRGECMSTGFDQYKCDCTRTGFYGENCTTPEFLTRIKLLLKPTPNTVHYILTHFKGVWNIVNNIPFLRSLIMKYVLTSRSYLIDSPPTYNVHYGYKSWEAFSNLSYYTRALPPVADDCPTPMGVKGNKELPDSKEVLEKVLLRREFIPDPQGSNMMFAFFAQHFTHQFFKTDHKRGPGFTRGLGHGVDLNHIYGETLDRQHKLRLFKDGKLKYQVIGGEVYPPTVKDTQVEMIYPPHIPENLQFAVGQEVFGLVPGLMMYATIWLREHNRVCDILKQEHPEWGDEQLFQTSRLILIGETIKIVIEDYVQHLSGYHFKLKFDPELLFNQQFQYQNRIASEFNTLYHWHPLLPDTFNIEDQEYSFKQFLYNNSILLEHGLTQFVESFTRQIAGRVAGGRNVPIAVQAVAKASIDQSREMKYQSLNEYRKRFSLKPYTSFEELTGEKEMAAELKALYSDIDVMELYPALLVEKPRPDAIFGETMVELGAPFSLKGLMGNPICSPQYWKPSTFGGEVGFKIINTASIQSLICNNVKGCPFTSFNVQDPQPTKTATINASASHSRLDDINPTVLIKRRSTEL", "assay": "Inhibition of COX-2 in mouse RAW264.7 cells assessed as decrease in LPS-induced PGE2 production", "format": "cell-based"}, "[4]": {"target": "Prostaglandin G/H synthase 1 (Homo sapiens, UniProt P23219)", "sequence (P23219 whole entry)": "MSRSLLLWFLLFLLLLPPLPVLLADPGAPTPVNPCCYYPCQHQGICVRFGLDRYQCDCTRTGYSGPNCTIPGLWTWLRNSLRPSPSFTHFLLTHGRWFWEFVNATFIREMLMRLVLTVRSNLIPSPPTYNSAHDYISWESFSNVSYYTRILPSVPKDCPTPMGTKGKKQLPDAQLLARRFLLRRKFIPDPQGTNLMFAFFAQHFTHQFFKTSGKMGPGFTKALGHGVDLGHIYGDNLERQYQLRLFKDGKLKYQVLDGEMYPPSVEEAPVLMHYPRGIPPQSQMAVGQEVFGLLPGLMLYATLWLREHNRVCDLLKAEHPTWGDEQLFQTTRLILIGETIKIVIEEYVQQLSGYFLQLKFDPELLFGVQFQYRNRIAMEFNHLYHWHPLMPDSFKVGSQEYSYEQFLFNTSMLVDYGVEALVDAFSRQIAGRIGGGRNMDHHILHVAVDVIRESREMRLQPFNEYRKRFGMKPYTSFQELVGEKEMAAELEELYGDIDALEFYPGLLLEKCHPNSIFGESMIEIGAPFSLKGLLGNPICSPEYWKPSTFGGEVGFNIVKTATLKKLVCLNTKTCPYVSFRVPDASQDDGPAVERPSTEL", "assay": "Inhibition of COX-1 (unknown origin) by chemiluminescence assay"}, "[5]": {"tested_on": "MCF7", "assay": "Antitumor activity against human MCF7 cells assessed as inhibition of cell proliferation after 48 hrs by MTT assay", "format": "functional, cell-based", "details": "MCF7, 48 h", "summary_of_the_method": "as §1"}, "[6]": {"tested_on": "B16-F10", "assay": "Antitumor activity against mouse B16F10 cells assessed as inhibition of cell proliferation after 48 hrs by MTT assay", "format": "functional, cell-based", "details": "B16-F10, 48 h", "summary_of_the_method": "as §1"}, "[7]": {"tested_on": "RAW264.7", "assay": "Inhibition of LPS-induced COX-2 expression in mouse RAW264.7 cells at >0.5 uM treated for 15 mins before LPS challenge measured after 18 hrs by Western blot analysis", "format": "functional, cell-based", "summary_of_the_method": "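RAW 264.7 cells (5×10^5) incubated 24 h in 12-well plates. Compound pretreatment at 0.5, 1.0 or 1.5 µM for 15 min, then LPS 1 µg/mL for 18 h. Cells lysed in lysis buffer. COX-2 protein detected by Western immunoblot.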"}}, "note": "Calls of active or inactive are those of the source. No cut-off for these calls is given here.", "data": [{"smiles": "CCCCCCN(CCCCCC)C(=O)/C=C/c1c(/C=C/c2ccc(OC)cc2)cc(OC)cc1OC", "values": [{"measurement": "IC50", "setting": "[1]", "value": 9.08, "unit": "µM"}, {"measurement": "IC50", "setting": "[2]", "value": 5.34, "unit": "µM"}, {"measurement": "IC50", "setting": "[3]", "value": 3.1, "unit": "µM"}, {"measurement": "IC50", "setting": "[4]", "value": "> 50", "unit": "µM"}, {"measurement": "IC50", "setting": "[5]", "value": 4.03, "unit": "µM"}, {"measurement": "IC50", "setting": "[6]", "value": 8.02, "unit": "µM"}]}, {"smiles": "CCCCNC(=O)/C=C/c1c(/C=C/c2ccc(OC)cc2)cc(OC)cc1OC", "values": [{"measurement": "IC50", "setting": "[1]", "value": 1.02, "unit": "µM"}, {"measurement": "IC50", "setting": "[2]", "value": 1.88, "unit": "µM"}, {"measurement": "IC50", "setting": "[3]", "value": 0.28, "unit": "µM"}, {"measurement": "inhibition", "setting": "[7]", "value": "Active"}, {"measurement": "IC50", "setting": "[4]", "value": "> 50", "unit": "µM"}, {"measurement": "IC50", "setting": "[5]", "value": 1.33, "unit": "µM"}, {"measurement": "IC50", "setting": "[6]", "value": 2.08, "unit": "µM"}]}, {"smiles": "CCC1CCCCN1C(=O)/C=C/c1c(/C=C/c2ccc(OC)cc2)cc(OC)cc1OC", "note": "(configuration not stated)", "values": [{"measurement": "IC50", "setting": "[1]", "value": 10.3, "unit": "µM"}, {"measurement": "IC50", "setting": "[2]", "value": 5.6, "unit": "µM"}, {"measurement": "IC50", "setting": "[3]", "value": 6.27, "unit": "µM"}, {"measurement": "IC50", "setting": "[4]", "value": "> 50", "unit": "µM"}, {"measurement": "IC50", "setting": "[5]", "value": 5.24, "unit": "µM"}, {"measurement": "IC50", "setting": "[6]", "value": 7.38, "unit": "µM"}]}, {"smiles": "COc1ccc(/C=C/c2cc(OC)cc(OC)c2/C=C/C(=O)NCCCl)cc1", "values": [{"measurement": "IC50", "setting": "[1]", "value": 1.36, "unit": "µM"}, {"measurement": "IC50", "setting": "[2]", "value": 2, "unit": "µM"}, {"measurement": "IC50", "setting": "[3]", "value": 0.45, "unit": "µM"}, {"measurement": "IC50", "setting": "[4]", "value": 32.3, "unit": "µM"}, {"measurement": "IC50", "setting": "[5]", "value": 2.3, "unit": "µM"}, {"measurement": "IC50", "setting": "[6]", "value": 3.45, "unit": "µM"}]}, {"smiles": "COc1ccc(/C=C/c2cc(OC)cc(OC)c2/C=C/C(=O)N2CCCC2)cc1", "values": [{"measurement": "IC50", "setting": "[1]", "value": 8.87, "unit": "µM"}, {"measurement": "IC50", "setting": "[2]", "value": 6.35, "unit": "µM"}, {"measurement": "IC50", "setting": "[3]", "value": 3.76, "unit": "µM"}, {"measurement": "IC50", "setting": "[4]", "value": "> 50", "unit": "µM"}, {"measurement": "IC50", "setting": "[5]", "value": 4.2, "unit": "µM"}, {"measurement": "IC50", "setting": "[6]", "value": 9.28, "unit": "µM"}]}, {"smiles": "COc1ccc(/C=C/c2cc(OC)cc(OC)c2/C=C/C(=O)NC2CCCCC2)cc1", "values": [{"measurement": "IC50", "setting": "[1]", "value": 5.09, "unit": "µM"}, {"measurement": "IC50", "setting": "[2]", "value": 3.61, "unit": "µM"}, {"measurement": "IC50", "setting": "[3]", "value": 1.98, "unit": "µM"}, {"measurement": "IC50", "setting": "[4]", "value": "> 50", "unit": "µM"}, {"measurement": "IC50", "setting": "[5]", "value": 2.63, "unit": "µM"}, {"measurement": "IC50", "setting": "[6]", "value": 5.48, "unit": "µM"}]}]}
